For data set [1], the target named is T1, Cannabinoid receptor 1 (Homo sapiens, UniProt P21554). In words: Positive allosteric modulatory activity at human CB1R expressed in CHO-K1 cells assessed as increase in CP55940-induced inhibition of forskolin-stimulated cAMP production after 30 mins in presence of CP55940 at EC20 concentration by hit-hunter cAMP assay. In kind it is functional, cell-based. In outline: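 Read-out was chemiluminescent cAMP detection, fit with a variable-slope 4-parameter regression. n = 1–3 independent experiments in duplicate.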
T1 sequence (P21554 whole entry): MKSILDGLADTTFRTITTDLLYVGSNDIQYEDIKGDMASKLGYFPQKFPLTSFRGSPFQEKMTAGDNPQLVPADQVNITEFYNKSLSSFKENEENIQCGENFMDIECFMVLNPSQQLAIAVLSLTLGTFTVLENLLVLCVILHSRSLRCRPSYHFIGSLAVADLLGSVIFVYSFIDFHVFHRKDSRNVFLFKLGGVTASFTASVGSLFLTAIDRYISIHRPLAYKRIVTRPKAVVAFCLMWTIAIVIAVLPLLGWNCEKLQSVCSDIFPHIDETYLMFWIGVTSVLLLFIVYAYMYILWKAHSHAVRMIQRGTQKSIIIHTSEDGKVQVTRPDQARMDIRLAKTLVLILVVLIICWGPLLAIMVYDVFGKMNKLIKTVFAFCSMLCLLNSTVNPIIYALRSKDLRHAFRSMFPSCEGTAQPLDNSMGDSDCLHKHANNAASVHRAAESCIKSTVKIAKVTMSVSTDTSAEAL
(cAMP levels reflect the balance of adenylyl cyclase and phosphodiesterase activity.)

Data set [2] has as its system Mus musculus. The data set can be described thus: Antiallodynic activity against CFA-induced mechanical allodynia CD1 mouse model assessed as increase in ipsilateral paw withdrawal threshold at 3 to 30 mg/kg, ip measured every 3 hrs for 2 days post treatment by Von Frey test. Format: functional, organism-based. An outline of the steps: (§1)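 Mice received CFA injection into one paw. Mechanical paw withdrawal thresholds were measured in the injected (ipsilateral) and contralateral paws after i.p. compound at 0.1, 0.3, 1, 3, 10 or 30 mg/kg, compared with vehicle-treated groups at the same times.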

Data set [3] addresses T1, Cannabinoid receptor 1. In words: Positive allosteric modulation activity at human CB1 receptor expressed in CHO cell membranes assessed as increase in [3H]CP55940 binding at 1 uM measured after 90 mins in presence of [35S]GTPgammaS by liquid scintillation analysis. Format: functional.
For data set [4] the following is noted: human, microsomes, 1 µM.
The subject of data set [5] is Mus musculus. The data set can be described thus: Antiallodynic activity against CFA-induced mechanical allodynia CD1 mouse model assessed as effect on ipsilateral paw withdrawal threshold at 0.3 mg/kg, ip measured every 3 hrs for 2 days post treatment by Von Frey test. Format: functional, organism-based. In outline: as §1
Data set [6] relates to Mus musculus. In words: Effect on contralateral paw withdrawl threshold in CFA-induced mechanical allodynia CB1 receptor knockout CD1 mouse model at 0.1 to 30 mg/kg, ip measured for 0.5 to 4 hrs by Von Frey test. To be noted: in vivo. In kind it is ADME, organism-based.
Data set [7] addresses Cannabinoid receptor 1 (Rattus norvegicus) (UniProt P20272). The data set can be described thus: Positive allosteric modulatory activity at N-terminal GFP-tagged rat CB1R receptor expressed in HEK293 cells assessed as increase in CP55940-induced inhibition of forskolin-induced cAMP accumulation by measuring Emax for cAMP accumulation at low concentration of CP55940 at 0.3 microM after 30 mins by TR-FRET assay relative to forskolin. Format: functional, cell-based.

Data set [8] addresses T1, Cannabinoid receptor 1. In words: Allosteric agonist activity at human CB1R expressed in CHO-K1 cells assessed as inhibition of forskolin-induced cAMP accumulation by measuring cAMP accumulation at minimal level at higher concentrations after 90 mins by hit-hunter cAMP assay relative to forskolin. Format: functional, cell-based. An outline of the steps:
(§2)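 HitHunter CHO-K1 hCB1R cells (20,000/well) were held overnight in Opti-MEM with 1% FBS. They were then co-treated at 37°C with 10 μM forskolin plus compound alone (0.10 nM – 10 μM) for 90 min. Chemiluminescent cAMP detection followed (two 60-min room-temperature steps). Data as % forskolin, variable-slope 4-parameter fit; Emin is the lower plateau. n ≥ 6, triplicate.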

Data set [9] concerns the target T1, Cannabinoid receptor 1. The data set can be described thus: Positive allosteric modulatory activity at human CB1R expressed in CHO-K1 cells assessed as increase in CP55940-induced inhibition of forskolin-induced cAMP accumulation after 90 mins in presence of 100 nM CP55940 by hit-hunter cAMP assay. In kind it is functional, cell-based. In outline:
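Uses the HitHunter CHO-K1 hCB1R cAMP set-up above. Data normalized to % forskolin, 4-parameter fit. n ≥ 6, triplicate.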

Data set [10] concerns the target Cannabinoid receptor 1 (Rattus norvegicus) (UniProt P20272). The data set can be described thus: Allosteric agonist activity at N-terminal GFP-tagged rat CB1R expressed in HEK293 cells assessed as inhibition of forskolin-induced cAMP production by measuring cAMP accumulation at minimal level at higher concentrations after 30 min by TR-FRET assay relative to forskolin. Format: functional, cell-based. In outline:
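HEK293 cells stably expressing N-terminal GFP-tagged rat CB1R were trypsin-EDTA dissociated and resuspended in HBSS with 0.1% BSA and 0.5mM IBMX at 500 cells/well. Cells got 5μM forskolin plus compound (1 pM – 10 μM) alone for 30 min. 4-parameter fit; Emin is the lower plateau. n ≥ 3, triplicate.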

In data set [11] the target is T1, Cannabinoid receptor 1. In words: Positive allosteric modulatory activity at human CB1R expressed in CHO-K1 cells assessed as increase in CP55940-induced beta-arrestin2 recruitment after 90 mins in presence of CP55940 at EC20 concentration by pathhunter beta-arrestin assay relative to control. In kind it is cell-based. An outline of the steps:
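Read-out was chemiluminescent β-arrestin2 recruitment, fit with a 4-parameter regression. n = 1–3 independent experiments in duplicate.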
(Recruitment of arrestin is a read-out of receptor activation apart from second messengers.)

The target of data set [12] is T1, Cannabinoid receptor 1. In words: Displacement of [3H]SR141716A from human CB1R receptor expressed in CHO cell membranes after 2 hrs by liquid scintillation spectrometry analysis.
Data set [13] concerns the target T1, Cannabinoid receptor 1. In words: Allosteric agonist activity at human CB1R expressed in CHO-K1 cells assessed as inhibition of forskolin-induced cAMP accumulation after 90 mins by hit-hunter cAMP assay. Format: functional, cell-based. An outline of the steps:
as §2

The test system of data set [14] is Mus musculus. The data set can be described thus: Effect on contralateral paw withdrawl threshold in CFA-induced mechanical allodynia CD1 mouse model at 0.1 to 30 mg/kg, ip measured every 3 hrs for 2 days post treatment by Von Frey test. In kind it is ADME, organism-based. The conditions noted are these: in vivo, 48 h. An outline of the steps:
as §1

Data set [15] addresses T1, Cannabinoid receptor 1. The data set can be described thus: Allosteric agonist activity at human CB1R expressed in CHO-K1 cells assessed as increase in beta arrestin2 recruitment after 90 mins by pathhunter beta-arrestin assay relative to CP55940. In kind it is cell-based. An outline of the steps: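 PathHunter CHO-K1 hCB1R cells (20,000/well) were held overnight in Opti-MEM with 1% FBS. Compound alone (0.10 nM – 10 μM) was given at 37°C for 90 min, then detection solution for 60 min at room temperature and chemiluminescence was read.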

Data set [16] has as its system Mus musculus. In words: Antiallodynic activity in ip dosed CFA-induced mechanical allodynia CD1 mouse model assessed as increase in ipsilateral paw withdrawal threshold measured every 3 hrs for 2 days post treatment by Von Frey test. In kind it is functional, organism-based. An outline of the steps: as §1
For data set [17], the target named is T1, Cannabinoid receptor 1. In words: Positive allosteric modulatory activity at human CB1R expressed in CHO-K1 cells assessed as maximal increase in CP55940-induced beta arrestin2 recruitment after 90 mins in presence of 100 nM CP55940 by pathhunter beta-arrestin assay relative to CP55940. In kind it is cell-based.
A short description of data set [18]: Toxicity in C57BL/6 mouse assessed as catalepsy at 0.1 to 10 mg/kg, ip after 5 mins by bar holding assay. In kind it is organism-based. The conditions noted are these: in vivo. In outline: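 Male C57BL/6 mice were given 0.1 – 10 mg/kg compound or vehicle (1:1:18 ethanol:cremaphor:saline). Catalepsy was assessed at 5 min as % MPE with a 60 sec maximum. n = 5–6.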

The target in data set [19] is T1, Cannabinoid receptor 1. In words: Agonist activity at human CB1 receptor expressed in CHO cell membranes assessed as increase in G-protein coupling by measuring [35S]GTPgammaS binding after 90 mins in presence of [35S]GTPgammaS by liquid scintillation analysis relative to control. Format: functional. In outline: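 [35S]GTPγS binding to G protein in membranes from CHO cells stably expressing human CB1R, with test compound given alone. Data fit to a variable-slope 4-parameter nonlinear regression. n = 4–6 independent experiments in duplicate.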
On the technique in general: GTPγS is a poorly hydrolysed GTP analogue; its binding reports G protein activation.

The target of data set [20] is Cannabinoid receptor 1 (Rattus norvegicus) (UniProt P20272). The data set can be described thus: Positive allosteric modulatory activity at N-terminal GFP-tagged rat CB1R receptor expressed in HEK293 cells assessed as increase in CP55940-induced inhibition of forskolin-induced cAMP accumulation by measuring Emax for cAMP accumulation at low concentration of CP55940 at 0.001 microM after 30 mins by TR-FRET assay relative to forskolin. Format: functional, cell-based.
Cannabinoid receptor 1 (Rattus norvegicus), sequence (P20272 whole entry): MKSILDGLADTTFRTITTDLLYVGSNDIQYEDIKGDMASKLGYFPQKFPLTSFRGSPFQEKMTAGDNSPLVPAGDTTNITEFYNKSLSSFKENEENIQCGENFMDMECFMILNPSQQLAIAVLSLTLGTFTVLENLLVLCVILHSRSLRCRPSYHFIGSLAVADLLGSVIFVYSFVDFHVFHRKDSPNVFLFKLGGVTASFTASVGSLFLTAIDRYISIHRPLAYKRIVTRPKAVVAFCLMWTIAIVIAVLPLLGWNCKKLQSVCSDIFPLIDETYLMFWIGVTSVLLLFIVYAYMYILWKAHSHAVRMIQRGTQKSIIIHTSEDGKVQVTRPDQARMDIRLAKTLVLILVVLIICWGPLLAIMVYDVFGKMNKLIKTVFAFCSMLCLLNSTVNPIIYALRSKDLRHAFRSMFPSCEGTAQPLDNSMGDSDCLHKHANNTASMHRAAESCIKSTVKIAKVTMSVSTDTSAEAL

pEC50, pKi: −log10 of the molar value. Activity calls are given as the source filed them.

The pEC50 is the EC50 on a negative log10 scale, so that one unit is a factor of ten. As usually defined, the Emax is the size of the effect at its maximum, as opposed to the concentration needed. Broadly, the pKi is −log10 of the Ki, conventionally taken in molar units. Lower therefore signals a large Ki. With `O=[N+]([O-])CC(c1ccccc1F)c1c(-c2cccc(F)c2)[nH]c2cc(F)ccc12` (stereo not given), the results for the pEC50 on Cannabinoid receptor 1 [1], at Cannabinoid receptor 1 [9] and at Cannabinoid receptor 1 [13] were 7.55, 8.66 and 8.37, respectively. Besides, the result in the data set with Mus musculus [2] and at Cannabinoid receptor 1 [3] was Active. The molecule also displayed a CLH in data set [4] of 44.9 µL/min. Besides, the result in the data set on Mus musculus [5] was inactive. The Activity result in the data set on Mus musculus [6] was “Non-Toxic”; in the data set on Mus musculus [14] it was “Non-Toxic”; in the data set with Mus musculus [16], “Dose-dependent effect”; in data set [18], “Non-Toxic”. Also, the Emax in data set [7] is 32%; on Cannabinoid receptor 1 [11], 71%; at Cannabinoid receptor 1 [15] it was 34%; at Cannabinoid receptor 1 [17], 130%; at Cannabinoid receptor 1 [19], 81%; in data set [20], 76%. In addition, the Emin on Cannabinoid receptor 1 [8] stood at 4.2%; in [10], 32%. Also, the pKi on Cannabinoid receptor 1 [12] was 8.32.
As for `O=[N+]([O-])CC(c1ccccc1F)c1c(-c2cccc(F)c2)[nH]c2c(F)cccc12` (stereo not given), the figures for the pEC50 on Cannabinoid receptor 1 [1], at Cannabinoid receptor 1 [9] and on Cannabinoid receptor 1 [13] were 8.04, 8.77 and 8.41, respectively. Besides, the outcome with Mus musculus [2] and on Cannabinoid receptor 1 [3] was Active. Also, the CLH in data set [4] was 44.4 µL/min. In the data set with Mus musculus [5], the result was inactive. The Activity entry in the data set on Mus musculus [6] was “Non-Toxic”; in the data set with Mus musculus [14], “Non-Toxic”; with Mus musculus [16], “Dose-dependent effect”; in data set [18], “Non-Toxic”. Also, the Emax was determined as 33% in [7]; 82% at Cannabinoid receptor 1 [11]; 25% on Cannabinoid receptor 1 [15]; 130% on Cannabinoid receptor 1 [17]; 84% at Cannabinoid receptor 1 [19]; 74% in data set [20]. Also, the Emin is 18% at Cannabinoid receptor 1 [8] and 30% in data set [10]. At Cannabinoid receptor 1 [12], the pKi is 8.28.

(Values after ChEMBL document CHEMBL4376840, “Application of Fluorine- and Nitrogen-Walk Approaches: Defining the Structural and Functional Diversity of 2-Phenylindole Class of Cannabinoid 1 Receptor Positive Allosteric Modulators” (J Med Chem, 2020).)
